Published values from different studies.
Target: Serine/threonine-protein kinase PAK 2 (PAK2, Homo sapiens, UniProt Q13177)

`FC(F)(F)Oc1cccc(-c2cnc3ccc(-c4ccncc4)nn23)c1` has an activity vs control of 95% (enzyme activity; inhibitor; radiometric; 1 µM).
`CN([C@@H]1CCc2c(CC(=O)O)c3ccccc3n2C1)S(=O)(=O)c1ccc(F)cc1` has a remaining binding of 100% (cell-free assay; competition with immobilised ligand; 1 µM).
`CC(C)(O)[C@H]1CC[C@H](Nc2ccc3ncc(-c4cccc(C(F)(F)F)c4)n3n2)CC1` has a remaining activity of 93.4% (enzyme activity; inhibitor; 1 µM).
The remaining signal of `Clc1ccc(Nc2nnc(Cc3ccncc3)c3ccccc23)cc1` is reported as 101% (cell-free assay; 0.5 µM).
For `CCCOc1ccc(OC)c(F)c1C(=O)c1ccc(C(=O)N[C@@H]2CNC[C@H]2NC(=O)c2ccc3[nH]ncc3c2)cc1`, the remaining activity was 74% (enzyme activity; inhibitor; 10 µM).
`Cc1noc([C@H]2C[C@@H](c3ccc(C(F)(F)F)cc3)CN(C(=O)N3CCS(=O)(=O)C3)C2)n1` has a remaining binding of 87% (cell-free assay; competition with immobilised ligand; 1 µM).
With `CS(=O)(=O)Nc1cccc(-c2csc(NC(=O)CSc3nc4nccnc4c(=O)n3CCc3ccccc3)n2)c1` the inhibition was 3% (enzyme activity; inhibitor; 10 µM).
For `COc1cc(Nc2c(C#N)cnc3cc(OCCCN4CCN(C)CC4)c(OC)cc23)c(Cl)cc1Cl`, the remaining signal was 69.4% (cell-free assay; 0.5 µM).
With `CC(C)(C)c1nc(-c2cccc(NS(=O)(=O)c3c(F)cccc3F)c2F)c(-c2ccnc(N)n2)s1` the remaining activity was 88% (enzyme activity; inhibitor; radiometric; 1 µM).
For `CCN(CC)c1ccc(C2=NNC(=O)CC2C)cc1[N+](=O)[O-]` (centres unmarked), the remaining activity was 98% (enzyme activity; inhibitor; 10 µM).
For `CC(C)CC(=O)N1CCc2nc(-c3ccc(Br)cc3)nc(N(C)Cc3ccccc3)c2C1`, the remaining binding was 100% (cell-free assay; competition with immobilised ligand; 0.1 µM).
`COc1cc(/C=C/C(=O)CC(=O)/C=C/c2ccc(O)c(OC)c2)ccc1O` has an activity vs control of 84% (enzyme activity; inhibitor; 1 µM).
With `C[C@H](c1ccnc(Nc2nc3ccc(-c4cc(N(C)C)ncn4)cc3[nH]2)c1)N1CCN(C(=O)CC(F)(F)F)CC1` the remaining binding was 68% (cell-free assay; competition with immobilised ligand; 0.1 µM).
With `COc1cc2ncnc(Nc3ccc(Oc4ccccc4)c(C)c3C)c2cc1OC` the inhibition was 7% (enzyme activity; inhibitor; 1 µM).
For `Cc1cc(NC(=O)c2cccc(S(F)(F)(F)(F)F)c2)cc(-n2ccn3nc(-c4cccnc4)cc23)c1`, the remaining binding was 100% (cell-free assay; competition with immobilised ligand; 1 µM).
The remaining signal of `Nc1ncnc2occ(-c3ccc(NC(=O)Nc4cc(C(F)(F)F)ccc4F)cc3)c12` is reported as 60% (cell-free assay; inhibitor; 20 µM).
`CNc1cccc2cc(C(=O)Nc3ccc(C(=O)O)cc3)c(=O)[nH]c12` gave an inhibition of 20% (enzyme activity; inhibitor; 10 µM).
`CNCc1ccc(-c2cc(-c3nc(-c4ccc(S(=O)(=O)C(C)C)cc4)cnc3N)on2)cc1` has an inhibition of 7% (enzyme activity; inhibitor; 0.4 µM).
For `FC(F)c1nc2ccccc2n1-c1nc(N2CCOCC2)nc(N2CCOCC2)n1`, the remaining activity was 100% (enzyme activity; inhibitor; 10 µM).
The remaining binding of `O=S(=O)(NC1CCC(c2cc(F)ccc2F)(S(=O)(=O)c2ccc(Cl)cc2)CC1)C(F)(F)F` (centres unmarked) is reported as 100% (cell-free assay; competition with immobilised ligand; 1 µM).
For `O=C(Nc1cnn(-c2csc(C(=O)NC3COC3)c2)c1)Nc1c(F)cccc1Cl`, the remaining activity was 95.3% (enzyme activity; inhibitor; 5 µM).
The inhibition of `Cc1ccc(Nc2nccc(N(C)c3ccc4c(C)n(C)nc4c3)n2)cc1S(N)(=O)=O` is reported as 24% (enzyme activity; inhibitor; 10 µM).
The inhibition of `CC/C(=N\NC(=O)NCc1cccc(O)c1)c1ccc(O)c(C)c1O` is reported as 3% (enzyme activity; inhibitor; 0.1 µM).
